# Published values from different studies.
# Lines come from different studies, so protocols differ.
# Observed: cell growth or viability
Structure (SMILES),cell line,technique,tested at,time,quantity,result
CC[C@@]1(O)C(=O)OCc2c1cc1n(c2=O)Cc2cc3ccccc3nc2-1,CNSSF-539,SRB,,48 h,GI50,0.01 µM
O=C1CCc2ccccc2C(=O)c2ccccc2N1,L6,,,,IC50,230 µM
COc1cc2c(cc1O)CCN(Cc1cc(Br)c(OC)c(OC)c1)C2,CNSSF-539,SRB,,,GI50,0.177 µM
N#Cc1ccc2c(c1)C(=O)CCc1ccccc1C(=O)N2,L6,,,,IC50,160 µM
CCOC(=O)n1ccn(C)c1=S,GISTT1,resazurin,,72 h,IC50,< 0.07 µM
CCc1cc(CN2CCc3cc(OS(N)(=O)=O)c(OC)cc3C2)cc(CC)c1CC,CNSSF-539,SRB,,,GI50,0.916 µM
O=C1Nc2cc(F)cc(F)c2C(=O)CCc2ccccc21,L6,,,,IC50,86 µM
CC(C)C[C@H](NC(=O)[C@H](Cc1ccccc1)NC(=O)c1cnccn1)B(O)O,GISTT1,,,72 h,IC50,0.006 µM
CC(=O)Nc1cccc(-n2c(=O)n(C3CC3)c(=O)c3c(Nc4ccc(I)cc4F)n(C)c(=O)c(C)c32)c1,SW1417,resazurin,6.25 nM,72 h,viability,71.8%
CC[C@@]1(O)C(=O)OCc2c1cc1n(c2=O)Cc2cc3c(CN(C)C)c(O)ccc3nc2-1,GISTT1,resazurin,,72 h,IC50,0.08 µM
COc1cc2c(cc1O)CCN(Cc1cc(Cl)c(OC)c(OC)c1)C2,CNSSF-539,SRB,,,GI50,0.365 µM
O=C1Nc2ccc(C(=O)N3CCOCC3)cc2C(=O)CCc2ccccc21,L6,,,,IC50,> 270 µM
